# Columns and labels:
# Type in all cases: functional
# Pseudomonas aeruginosa [1] = experiment: Antibacterial activity against Pseudomonas aeruginosa 10-9 after 18 to 24 hrs by NCCLS method
# Method in brief: (§1)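 Standard NCCLS (M100-S11) MIC testing against Gram-positive and Gram-negative strains. Plates were incubated at 35 °C for 18–24 h. The MIC was read as the lowest concentration giving complete inhibition of visible bacterial growth.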
# [2] = test system: Mycobacterium tuberculosis; experiment: Antimycobacterial activity against Mycobacterium tuberculosis H37Rv ATCC 27294 by microplate alamar blue assay
# Method in brief: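 Microplate Alamar Blue fluorescence assay on strain H37Rv ATCC 27294. MIC was the lowest concentration cutting fluorescence by ≥90% against the mean of replicate bacterium-only controls.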
# Enterococcus faecalis [3] = experiment: Antibacterial activity against Enterococcus faecalis 10-5 after 18 to 24 hrs by NCCLS method; method in brief: as §1
# Pseudomonas aeruginosa [4] = experiment: Antibacterial activity against Pseudomonas aeruginosa 10-20 after 18 to 24 hrs by NCCLS method; method in brief: as §1
# Staphylococcus aureus [5] = experiment: Antibacterial activity against Staphylococcus aureus ATCC 2592 after 18 to 24 hrs by NCCLS method; method in brief: as §1
# Enterococcus faecium [6] = experiment: Antibacterial activity against Enterococcus faecium 10-9 after 18 to 24 hrs by NCCLS method; method in brief: as §1
# Escherichia coli [7] = experiment: Antibacterial activity against extended spectrum beta-lactamases producing Escherichia coli 10-2 after 18 to 24 hrs by NCCLS method; method in brief: as §1
# Enterococcus faecalis [8] = experiment: Antibacterial activity against Enterococcus faecalis 10-7 after 18 to 24 hrs by NCCLS method; method in brief: as §1
# Staphylococcus aureus [9] = experiment: Antibacterial activity against methicillin-resistant Staphylococcus aureus 10-11 after 18 to 24 hrs by NCCLS method
# Method in brief: (§2)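 Incubated at 35 °C for 18–24 h under NCCLS (M100-S11) standards. MIC was read as the lowest concentration giving complete inhibition of visible bacterial growth.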
# Escherichia coli [10] = experiment: Antibacterial activity against extended spectrum beta-lactamases producing Escherichia coli 10-3 after 18 to 24 hrs by NCCLS method; method in brief: as §1
# Klebsiella pneumoniae [11] = experiment: Antibacterial activity against Klebsiella pneumoniae 10-3 after 18 to 24 hrs by NCCLS method; method in brief: as §1
# Klebsiella pneumoniae [12] = experiment: Antibacterial activity against Klebsiella pneumoniae 10-4 after 18 to 24 hrs by NCCLS method; method in brief: as §1
# Streptococcus pneumoniae [13] = experiment: Antibacterial activity against Streptococcus pneumoniae 10-1 after 18 to 24 hrs by NCCLS method; method in brief: as §1
# Enterococcus faecalis [14] = experiment: Antibacterial activity against Enterococcus faecalis 10-6 after 18 to 24 hrs by NCCLS method; method in brief: as §1
# Pseudomonas aeruginosa [15] = experiment: Antibacterial activity against Pseudomonas aeruginosa 10-12 after 18 to 24 hrs by NCCLS method; method in brief: as §1
# [16] = test system: Staphylococcus epidermidis; experiment: Antibacterial activity against methicillin-sensitive Staphylococcus epidermidis 10-11 after 18 to 24 hrs by NCCLS method; method in brief: as §1
# Klebsiella pneumoniae [17] = experiment: Antibacterial activity against extended spectrum beta-lactamases producing Klebsiella pneumoniae 10-1 after 18 to 24 hrs by NCCLS method; method in brief: as §1
# [18] = test system: Staphylococcus epidermidis; experiment: Antibacterial activity against methicillin-sensitive Staphylococcus epidermidis 10-15 after 18 to 24 hrs by NCCLS method; method in brief: as §2
# Staphylococcus aureus [19] = experiment: Antibacterial activity against methicillin-resistant Staphylococcus aureus 10-15 after 18 to 24 hrs by NCCLS method; method in brief: as §2
# Klebsiella pneumoniae [20] = experiment: Antibacterial activity against extended spectrum beta-lactamases producing Klebsiella pneumoniae 10-3 after 18 to 24 hrs by NCCLS method; method in brief: as §1
# Klebsiella pneumoniae [21] = experiment: Antibacterial activity against extended spectrum beta-lactamases producing Klebsiella pneumoniae 10-2 after 18 to 24 hrs by NCCLS method; method in brief: as §1
# Escherichia coli [22] = experiment: Antibacterial activity against extended spectrum beta-lactamases producing Escherichia coli 10-4 after 18 to 24 hrs by NCCLS method; method in brief: as §1
# Enterococcus faecium [23] = experiment: Antibacterial activity against Enterococcus faecium 10-6 after 18 to 24 hrs by NCCLS method; method in brief: as §1
# Escherichia coli [24] = experiment: Antibacterial activity against Escherichia coli 10-3 after 18 to 24 hrs by NCCLS method; method in brief: as §1
# [25] = test system: Staphylococcus epidermidis; experiment: Antibacterial activity against methicillin-resistant Staphylococcus epidermidis 10-10 after 18 to 24 hrs by NCCLS method; method in brief: as §2
# Staphylococcus aureus [26] = experiment: Antibacterial activity against methicillin-sensitive Staphylococcus aureus 10-14 after 18 to 24 hrs by NCCLS method; method in brief: as §1
# [27] = test system: Staphylococcus epidermidis; experiment: Antibacterial activity against methicillin-resistant Staphylococcus epidermidis 10-13 after 18 to 24 hrs by NCCLS method; method in brief: as §2
# Escherichia coli [28] = experiment: Antibacterial activity against Escherichia coli ATCC 25922 after 18 to 24 hrs by NCCLS method; method in brief: as §1
# Pseudomonas aeruginosa [29] = experiment: Antibacterial activity against Pseudomonas aeruginosa 10-18 after 18 to 24 hrs by NCCLS method; method in brief: as §1
# Staphylococcus aureus [30] = experiment: Antibacterial activity against methicillin-sensitive Staphylococcus aureus 10-13 after 18 to 24 hrs by NCCLS method; method in brief: as §1
# Staphylococcus aureus [31] = experiment: Antibacterial activity against methicillin-resistant Staphylococcus aureus 10-13 after 18 to 24 hrs by NCCLS method; method in brief: as §2
# Escherichia coli [32] = experiment: Antibacterial activity against Escherichia coli 10-1 after 18 to 24 hrs by NCCLS method; method in brief: as §1
# Pseudomonas aeruginosa [33] = experiment: Antibacterial activity against Pseudomonas aeruginosa 10-5 after 18 to 24 hrs by NCCLS method; method in brief: as §1
# Escherichia coli [34] = experiment: Antibacterial activity against Escherichia coli 10-2 after 18 to 24 hrs by NCCLS method; method in brief: as §1
# Streptococcus pneumoniae [35] = experiment: Antibacterial activity against Streptococcus pneumoniae 10-6 after 18 to 24 hrs by NCCLS method; method in brief: as §1
# Staphylococcus aureus [36] = experiment: Antibacterial activity against methicillin-sensitive Staphylococcus aureus 10-11 after 18 to 24 hrs by NCCLS method; method in brief: as §1
# Pseudomonas aeruginosa [37] = experiment: Antibacterial activity against Pseudomonas aeruginosa 10-15 after 18 to 24 hrs by NCCLS method; method in brief: as §1
# Klebsiella pneumoniae [38] = experiment: Antibacterial activity against Klebsiella pneumoniae 10-2 after 18 to 24 hrs by NCCLS method; method in brief: as §1
SMILES,MIC [2] [µg/mL],MIC (Enterococcus faecalis [3]) [µg/mL],MIC (Staphylococcus aureus [5]) [µg/mL],MIC (Enterococcus faecium [6]) [µg/mL],MIC (Enterococcus faecalis [8]) [µg/mL],MIC (Staphylococcus aureus [9]) [µg/mL],MIC (Klebsiella pneumoniae [11]) [µg/mL],MIC (Klebsiella pneumoniae [12]) [µg/mL],MIC (Streptococcus pneumoniae [13]) [µg/mL],MIC (Enterococcus faecalis [14]) [µg/mL],MIC [16] [µg/mL],MIC (Klebsiella pneumoniae [17]) [µg/mL],MIC [18] [µg/mL],MIC (Klebsiella pneumoniae [20]) [µg/mL],MIC (Klebsiella pneumoniae [21]) [µg/mL],MIC (Enterococcus faecium [23]) [µg/mL],MIC [25] [µg/mL],MIC (Staphylococcus aureus [26]) [µg/mL],MIC [27] [µg/mL],MIC (Pseudomonas aeruginosa [29]) [µg/mL],also measured
COc1cc(Br)c(CN2CCN(c3cc4c(cc3F)c(=O)c(C(=O)O)cn4C3CC3)CC2)cc1OC,> 32,> 128,2,> 128,> 128,32,8,> 128,8,> 128,8,> 128,> 128,> 128,> 128,8,> 128,4,32,8,MIC (Pseudomonas aeruginosa [1]): 8 µg/mL; MIC (Pseudomonas aeruginosa [4]): 16 µg/mL; MIC (Escherichia coli [7]): > 128 µg/mL; MIC (Escherichia coli [10]): > 128 µg/mL; MIC (Pseudomonas aeruginosa [15]): 8 µg/mL; MIC (Staphylococcus aureus [19]): 32 µg/mL; MIC (Escherichia coli [22]): > 128 µg/mL; MIC (Escherichia coli [24]): > 128 µg/mL; MIC (Escherichia coli [28]): 0.25 µg/mL; MIC (Staphylococcus aureus [30]): 4 µg/mL; MIC (Staphylococcus aureus [31]): 32 µg/mL; MIC (Escherichia coli [32]): > 128 µg/mL; MIC (Pseudomonas aeruginosa [33]): 8 µg/mL; MIC (Escherichia coli [34]): > 128 µg/mL; MIC (Streptococcus pneumoniae [35]): > 128 µg/mL; MIC (Staphylococcus aureus [36]): 4 µg/mL; MIC (Pseudomonas aeruginosa [37]): 16 µg/mL; MIC (Klebsiella pneumoniae [38]): > 128 µg/mL
O=C(O)c1cn(C2CC2)c2cc(N3CCN(Cc4ccc5c(c4)OCCO5)CC3)c(F)cc2c1=O,2,4,0.125,32,32,16,8,> 128,1,32,0.5,> 128,8,> 128,> 128,2,8,0.5,16,16,MIC (Pseudomonas aeruginosa [1]): 64 µg/mL; MIC (Pseudomonas aeruginosa [4]): 32 µg/mL; MIC (Escherichia coli [7]): > 128 µg/mL; MIC (Escherichia coli [10]): > 128 µg/mL; MIC (Pseudomonas aeruginosa [15]): 16 µg/mL; MIC (Staphylococcus aureus [19]): 4 µg/mL; MIC (Escherichia coli [22]): 128 µg/mL; MIC (Escherichia coli [24]): 16 µg/mL; MIC (Escherichia coli [28]): 0.125 µg/mL; MIC (Staphylococcus aureus [30]): 0.25 µg/mL; MIC (Staphylococcus aureus [31]): 16 µg/mL; MIC (Escherichia coli [32]): > 128 µg/mL; MIC (Pseudomonas aeruginosa [33]): 16 µg/mL; MIC (Escherichia coli [34]): 128 µg/mL; MIC (Streptococcus pneumoniae [35]): 32 µg/mL; MIC (Staphylococcus aureus [36]): 0.25 µg/mL; MIC (Pseudomonas aeruginosa [37]): 32 µg/mL; MIC (Klebsiella pneumoniae [38]): > 128 µg/mL
COc1cc(CN2CCN(c3cc4c(cc3F)c(=O)c(C(=O)O)cn4C3CC3)CC2)cc(OC)c1,2,128,1,> 128,> 128,128,64,> 128,8,> 128,4,> 128,128,> 128,> 128,16,> 128,1,128,128,MIC (Pseudomonas aeruginosa [1]): 128 µg/mL; MIC (Pseudomonas aeruginosa [4]): 64 µg/mL; MIC (Escherichia coli [7]): > 128 µg/mL; MIC (Escherichia coli [10]): > 128 µg/mL; MIC (Pseudomonas aeruginosa [15]): 64 µg/mL; MIC (Staphylococcus aureus [19]): 64 µg/mL; MIC (Escherichia coli [22]): > 128 µg/mL; MIC (Escherichia coli [24]): > 128 µg/mL; MIC (Escherichia coli [28]): 1 µg/mL; MIC (Staphylococcus aureus [30]): 0.5 µg/mL; MIC (Staphylococcus aureus [31]): > 128 µg/mL; MIC (Escherichia coli [32]): > 128 µg/mL; MIC (Pseudomonas aeruginosa [33]): 64 µg/mL; MIC (Escherichia coli [34]): > 128 µg/mL; MIC (Streptococcus pneumoniae [35]): > 128 µg/mL; MIC (Staphylococcus aureus [36]): 1 µg/mL; MIC (Pseudomonas aeruginosa [37]): 64 µg/mL; MIC (Klebsiella pneumoniae [38]): > 128 µg/mL
O=C(O)c1cn(C2CC2)c2cc(N3CCNCC3)c(F)cc2c1=O [CIPROFLOXACIN],0.5,8,0.25,16,16,32,0.25,32,2,64,0.5,32,8,32,32,1,8,0.5,16,1,MIC (Staphylococcus aureus [30]): 0.5 µg/mL; MIC (Staphylococcus aureus [31]): 128 µg/mL; MIC (Streptococcus pneumoniae [35]): 32 µg/mL; MIC (Staphylococcus aureus [36]): 0.5 µg/mL; MIC (Klebsiella pneumoniae [38]): 32 µg/mL

# Reference: ChEMBL document CHEMBL2157880, “Synthesis, antimycobacterial and antibacterial activity of ciprofloxacin derivatives containing a N-substituted benzyl moiety” (2012)
